Source: ChEMBL document CHEMBL1649105, “Development of Selective LH Receptor Agonists by Heterodimerization with a FSH Receptor Antagonist” (ACS Med Chem Lett, 2011)
Active and inactive are the calls of the source. The calls are words filed in the database; no cut-off is given here.

Key:
[1] = molecular target: T1, Follicle-stimulating hormone receptor (Homo sapiens) (UniProt P23945); assay: Agonist activity at human FSHR receptor expressed in CHO-K1 cells assessed as stimulation of luciferase activity by CRE-driven luciferase reporter gene assay relative to control; type: functional, cell-based
T1 sequence (whole entry): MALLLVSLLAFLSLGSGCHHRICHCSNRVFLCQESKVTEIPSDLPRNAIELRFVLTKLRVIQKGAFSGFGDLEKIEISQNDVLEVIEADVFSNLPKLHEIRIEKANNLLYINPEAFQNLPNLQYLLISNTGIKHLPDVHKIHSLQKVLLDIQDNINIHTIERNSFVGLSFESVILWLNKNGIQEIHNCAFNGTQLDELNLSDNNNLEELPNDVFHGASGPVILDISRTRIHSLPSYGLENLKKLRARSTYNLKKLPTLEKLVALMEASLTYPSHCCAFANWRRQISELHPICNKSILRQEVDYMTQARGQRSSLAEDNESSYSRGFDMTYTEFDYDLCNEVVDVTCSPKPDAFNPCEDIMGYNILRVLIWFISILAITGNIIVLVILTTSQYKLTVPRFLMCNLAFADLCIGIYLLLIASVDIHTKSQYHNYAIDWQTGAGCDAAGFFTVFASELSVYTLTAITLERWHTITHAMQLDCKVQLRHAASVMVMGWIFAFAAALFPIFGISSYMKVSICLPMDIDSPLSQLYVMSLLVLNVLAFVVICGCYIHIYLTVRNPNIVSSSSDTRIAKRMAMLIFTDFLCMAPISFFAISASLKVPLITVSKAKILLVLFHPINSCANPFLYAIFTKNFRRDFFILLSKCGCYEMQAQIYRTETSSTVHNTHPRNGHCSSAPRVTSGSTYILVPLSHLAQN

[2] = molecular target: T2, Lutropin-choriogonadotropic hormone receptor (Homo sapiens, UniProt P22888); assay: Antagonist activity at human LH receptor expressed in CHO-K1 cells assessed as inhibition of LH-induced luciferase activity by CRE-driven luciferase reporter gene assay; type: functional, cell-based
T2 sequence (P22888 whole entry): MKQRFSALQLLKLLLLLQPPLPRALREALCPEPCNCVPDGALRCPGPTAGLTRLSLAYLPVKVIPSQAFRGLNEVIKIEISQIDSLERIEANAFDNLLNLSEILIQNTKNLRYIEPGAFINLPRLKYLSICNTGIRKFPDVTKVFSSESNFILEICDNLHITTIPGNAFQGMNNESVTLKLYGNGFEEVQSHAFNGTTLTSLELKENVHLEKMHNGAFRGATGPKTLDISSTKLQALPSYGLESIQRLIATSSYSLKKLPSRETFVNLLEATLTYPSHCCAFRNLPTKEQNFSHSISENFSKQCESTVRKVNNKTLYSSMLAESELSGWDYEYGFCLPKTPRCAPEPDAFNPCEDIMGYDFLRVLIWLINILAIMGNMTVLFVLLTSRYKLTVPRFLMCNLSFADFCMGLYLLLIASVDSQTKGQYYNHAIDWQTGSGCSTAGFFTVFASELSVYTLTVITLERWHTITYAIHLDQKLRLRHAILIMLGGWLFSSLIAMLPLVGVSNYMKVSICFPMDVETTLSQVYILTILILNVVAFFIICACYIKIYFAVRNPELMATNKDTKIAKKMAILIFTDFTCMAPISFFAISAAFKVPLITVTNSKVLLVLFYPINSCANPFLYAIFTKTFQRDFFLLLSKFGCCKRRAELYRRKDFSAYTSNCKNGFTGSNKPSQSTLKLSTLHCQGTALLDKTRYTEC

[3] = molecular target: T3, Follicle-stimulating hormone receptor (Homo sapiens, UniProt P23945); assay: Antagonist activity at human FSHR receptor expressed in CHO-K1 cells assessed as inhibition of FSH-induced luciferase activity by CRE-driven luciferase reporter gene assay relative to control
T3 sequence (P23945 whole entry): T1 sequence (whole entry)

[4] = molecular target: T2, Lutropin-choriogonadotropic hormone receptor; assay: Agonist activity at human LH receptor expressed in CHO-K1 cells assessed as stimulation of luciferase activity by CRE-driven luciferase reporter gene assay; type: functional, cell-based
Outline: (§1)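 EC50 or IC50 values were fitted from concentration–effect curves. Data come from two independent experiments, each run in duplicate, with SD generally below 0.3.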

[5] = molecular target: T3, Follicle-stimulating hormone receptor; assay: Agonist activity at human FSHR receptor expressed in CHO-K1 cells assessed as stimulation of luciferase activity by CRE-driven luciferase reporter gene assay; type: functional, cell-based; outline: as §1
[6] = molecular target: T1, Follicle-stimulating hormone receptor (Homo sapiens); assay: Agonist activity at human FSHR receptor expressed in CHO-K1 cells assessed as stimulation of luciferase activity at 10 uM by CRE-driven luciferase reporter gene assay relative to control; type: functional, cell-based
[7] = molecular target: T1, Follicle-stimulating hormone receptor (Homo sapiens); assay: Antagonist activity at human FSHR receptor expressed in CHO-K1 cells assessed as inhibition of FSH-induced luciferase activity at 10 uM by CRE-driven luciferase reporter gene assay relative to control

SMILES: CSc1nc(-c2cccc(NCC(=O)NCc3cn(CCOCCOCCN=[N+]=[N-])nn3)c2)c2c(N)c(C(=O)NC(C)(C)C)sc2n1
- Emax [1]: 81%
- inhibition [2]: inactive
- IC50 ([3]; cho-k1): Not Active
- EC50 ([4]; read-out: EC50): 5 nM
- EC50 ([5]; read-out: EC50): 397 nM

SMILES: CSc1nc(-c2cccc(NCC(=O)NCc3cn(CCOCCOCCn4cc(COc5ccc([C@]6(C)CC(C)(C)N(C(C)=O)c7ccc(NC(=O)c8ccc(-c9ccccc9)cc8)cc76)cc5)nn4)nn3)c2)c2c(N)c(C(=O)NC(C)(C)C)sc2n1
- Emax [6]: 18%
- inhibition [2]: inactive
- IC50 ([3]; cho-k1): Not Active
- EC50 ([4]; read-out: EC50): 75 nM

SMILES: CSc1nc(-c2cccc(NCC(=O)NCc3cn(CCOCCOCCOCCOCCn4cc(COc5ccc([C@@]6(C)CC(C)(C)N(C(C)=O)c7ccc(NC(=O)c8ccc(-c9ccccc9)cc8)cc76)cc5)nn4)nn3)c2)c2c(N)c(C(=O)NC(C)(C)C)sc2n1
- Imax [7]: 72%
- inhibition [2]: inactive
- IC50 ([3]; read-out: IC50): 1020 nM
- EC50 ([4]; read-out: EC50): 55 nM
- EC50 ([5]; cho-k1): Not Active

SMILES: CSc1nc(-c2cccc(NCC(=O)NCc3cn(CCOCCOCCOCCn4cc(COc5ccc([C@]6(C)CC(C)(C)N(C(C)=O)c7ccc(NC(=O)c8ccc(-c9ccccc9)cc8)cc76)cc5)nn4)nn3)c2)c2c(N)c(C(=O)NC(C)(C)C)sc2n1
- Emax [6]: 31%
- inhibition [2]: inactive
- IC50 ([3]; cho-k1): Not Active
- EC50 ([4]; read-out: EC50): 57 nM

SMILES: CC(=O)N1c2ccc(NC(=O)c3ccc(-c4ccccc4)cc3)cc2[C@@](C)(c2ccc(OCc3cn(CCOCCOCCN=[N+]=[N-])nn3)cc2)CC1(C)C
- inhibition [2]: inactive
- IC50 ([3]; read-out: IC50): 324 nM
- EC50 ([4]; cho-k1): Not Active
- EC50 ([5]; cho-k1): Not Active

SMILES: C#CCOc1ccc([C@@]2(C)CC(C)(C)N(C(C)=O)c3ccc(NC(=O)c4ccc(-c5ccccc5)cc4)cc32)cc1
- inhibition [2]: inactive
- IC50 ([3]; read-out: IC50): 39 nM
- EC50 ([4]; cho-k1): Not Active
- EC50 ([5]; cho-k1): Not Active

SMILES: CSc1nc(-c2cccc(NCC(=O)NCc3cn(CCOCCOCCn4cc(COc5ccc([C@@]6(C)CC(C)(C)N(C(C)=O)c7ccc(NC(=O)c8ccc(-c9ccccc9)cc8)cc76)cc5)nn4)nn3)c2)c2c(N)c(C(=O)NC(C)(C)C)sc2n1
- Imax [7]: 73%
- inhibition [2]: inactive
- IC50 ([3]; read-out: IC50): 920 nM
- EC50 ([4]; read-out: EC50): 43 nM
- EC50 ([5]; cho-k1): Not Active

SMILES: C#CCNC(=O)CNc1cccc(-c2nc(SC)nc3sc(C(=O)NC(C)(C)C)c(N)c23)c1
- Emax [1]: 78%
- inhibition [2]: inactive
- IC50 ([3]; cho-k1): Not Active
- EC50 ([4]; read-out: EC50): 1 nM
- EC50 ([5]; read-out: EC50): 126 nM

SMILES: CSc1nc(-c2cccc(NCC(=O)NCc3cn(CCOCCOCCOCCOCCn4cc(COc5ccc([C@]6(C)CC(C)(C)N(C(C)=O)c7ccc(NC(=O)c8ccc(-c9ccccc9)cc8)cc76)cc5)nn4)nn3)c2)c2c(N)c(C(=O)NC(C)(C)C)sc2n1
- Emax [6]: 39%
- inhibition [2]: inactive
- IC50 ([3]; cho-k1): Not Active
- EC50 ([4]; read-out: EC50): 39 nM

SMILES: CSc1nc(-c2cccc(NCC(=O)NCc3cn(CCn4cc(COc5ccc([C@]6(C)CC(C)(C)N(C(C)=O)c7ccc(NC(=O)c8ccc(-c9ccccc9)cc8)cc76)cc5)nn4)nn3)c2)c2c(N)c(C(=O)NC(C)(C)C)sc2n1
- Emax [6]: 43%
- inhibition [2]: inactive
- IC50 ([3]; cho-k1): Not Active
- EC50 ([4]; read-out: EC50): 24 nM

SMILES: CSc1nc(-c2cccc(NCC(=O)NCc3cn(CCOCCOCCOCCn4cc(COc5ccc([C@@]6(C)CC(C)(C)N(C(C)=O)c7ccc(NC(=O)c8ccc(-c9ccccc9)cc8)cc76)cc5)nn4)nn3)c2)c2c(N)c(C(=O)NC(C)(C)C)sc2n1
- Imax [7]: 65%
- inhibition [2]: inactive
- IC50 ([3]; read-out: IC50): 1660 nM
- EC50 ([4]; read-out: EC50): 61 nM
- EC50 ([5]; cho-k1): Not Active

SMILES: CSc1nc(-c2cccc(NCC(=O)NCc3cn(CCn4cc(COc5ccc([C@@]6(C)CC(C)(C)N(C(C)=O)c7ccc(NC(=O)c8ccc(-c9ccccc9)cc8)cc76)cc5)nn4)nn3)c2)c2c(N)c(C(=O)NC(C)(C)C)sc2n1
- Imax [7]: 65%
- inhibition [2]: inactive
- EC50 ([4]; read-out: EC50): 10 nM
- EC50 ([5]; cho-k1): Not Active

SMILES: CSc1nc(-c2cccc(NCC(=O)NCc3cn(CCOCCn4cc(COc5ccc([C@@]6(C)CC(C)(C)N(C(C)=O)c7ccc(NC(=O)c8ccc(-c9ccccc9)cc8)cc76)cc5)nn4)nn3)c2)c2c(N)c(C(=O)NC(C)(C)C)sc2n1
- Imax [7]: 75%
- inhibition [2]: inactive
- EC50 ([4]; read-out: EC50): 27 nM
- EC50 ([5]; cho-k1): Not Active

SMILES: CSc1nc(-c2cccc(NCC(=O)NCc3cn(CCOCCn4cc(COc5ccc([C@]6(C)CC(C)(C)N(C(C)=O)c7ccc(NC(=O)c8ccc(-c9ccccc9)cc8)cc76)cc5)nn4)nn3)c2)c2c(N)c(C(=O)NC(C)(C)C)sc2n1
- Emax [6]: 44%
- inhibition [2]: inactive
- IC50 ([3]; cho-k1): Not Active
- EC50 ([4]; read-out: EC50): 80 nM
